From PubChem
Cardio protect – cardioprotection against H2O2-induced cell death, primary screen, uHTS, H9c2 cells, ATPLite luminescence; protection from H2O2 cell death, % at 20 µM; 0.63% of 360,000 active; H9c2 cardiomyocytes, H2O2 injury protection, 2 h; AID 588492, 2011;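 active = compounds giving at least 50% protection of heart cells from peroxide-induced death in the single-dose screen, raw or plate-pattern-corrected value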;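 also: 0% = DMSO wells with peroxide and 100% = DMSO wells without peroxide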
Fh CTSL1 inh – Fasciola hepatica cathepsin L1 inhibitors, primary screen, counter-screen for PFM18AAP inhibitor project, biochemical, QFRET, fluorogenic peptide substrate | recombinant F. hepatica cathepsin L1, Z-Leu-Arg-MCA fluorescence | inhibition, % at 5.96 µM | 0.49% of 300,000 active;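 active = inhibition above the mean of all tested compounds plus 3 SD, set per screening campaign, cut at about 17% in these data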;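 also: 0% = plate median of test compound wells and 100% = 1 µM Z-Phe-Ala-diazomethylketone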
PP5 primary – PP5 phosphatase inhibitors, primary screen, biochemical, fluorescence | Serine/threonine-protein phosphatase 5 (Homo sapiens), P53041 | purified PP5c, OMFP substrate fluorescence | inhibition, % at 6.7 µM | 0.18% of 320,000 active | AID 1987, 2009;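 active = inhibition above the campaign's mean inhibition across all tested compounds plus 3 SD, cut at about 9.5% in these data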;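 also: 0% = DMSO only and 100% = 100 µM cantharidin control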
Target sequence (P53041 whole entry, looked up): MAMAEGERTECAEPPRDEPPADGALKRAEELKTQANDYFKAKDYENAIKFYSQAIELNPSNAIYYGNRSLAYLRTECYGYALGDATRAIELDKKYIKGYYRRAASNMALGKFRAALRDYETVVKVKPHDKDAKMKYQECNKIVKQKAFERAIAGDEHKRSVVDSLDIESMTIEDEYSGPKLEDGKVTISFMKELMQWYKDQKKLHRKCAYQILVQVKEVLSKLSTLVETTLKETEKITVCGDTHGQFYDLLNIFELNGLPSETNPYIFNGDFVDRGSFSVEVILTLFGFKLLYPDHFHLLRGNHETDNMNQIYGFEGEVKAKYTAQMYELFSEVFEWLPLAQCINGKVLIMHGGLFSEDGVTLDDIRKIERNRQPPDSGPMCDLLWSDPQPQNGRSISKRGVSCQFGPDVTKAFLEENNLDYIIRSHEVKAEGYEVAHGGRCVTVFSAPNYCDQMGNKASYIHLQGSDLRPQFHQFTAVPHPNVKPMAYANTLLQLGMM
T cruzi inh – inhibitors of intracellular T. cruzi growth, primary screen, luminescence, NIH3T3 host cells | T. cruzi beta-gal in NIH3T3, 90 h | inhibition, % (no concentration beside the values) | 1.4% of 300,000 active;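 active = mean inhibition across valid replicates above about 55%, limit read from the data; inconclusive = mean below that limit but half or more replicates reach it; inactive = mean below it, under half of replicates reach it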;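 also: signal also drops with host cell toxicity which is not excluded here; 0% = plate median of DMSO wells and 100% = zero luminescence signal; higher percent means less beta-gal luminescence so fewer parasites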
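System: Mouse NIH/3T3 fibroblasts infected with β-gal-expressing T. cruzi Tulahuen C4 | Quantity: NIH/3T3 cells, 5,000 per well | Reagent: 5000 reporter trypomastigotes per well | Dosing: Compound pinned at 50 nL/well, DMSO | Schedule: 3 h host attachment, then at least 90 h co-culture | Detection: GalScreen luminescence, 60 min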
JMJD2C inh – inhibitors of GASC-1 histone demethylase, primary screen, biochemical, fluorescence, DELFIA europium. inhibition, % at 2.35 µM. 0.069% of 330,000 active. Lysine-specific demethylase 4C (Homo sapiens), Q9H3R0. GST-JMJD2C(1-420) H3K9me3 demethylation;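 active = more than half of a compound's replicate wells show inhibition beyond 50%, single wells judged on their own value; inconclusive = some, but no more than half, of replicates pass 50% inhibition; inactive = no replicate passes 50% inhibition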;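 also: signal counts dimethyl H3K9 product captured on neutravidin plate; 0% = median of DMSO wells and 100% = 0.3 times that DMSO median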
pCIP destab – p/CIP-EGFP fusion destabilizers, primary screen, fluorescence, F442A cells | Q05BA5 | 16 h | decrease of EGFP signal, % at 10 µM | 0.01% of 290,000 active | AID 1984, 2009;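 active = EGFP signal decrease of at least 30% at 10 µM or well 3 SD below plate mean, unless failing retest; inactive = the rest, including hits failing retest or dose response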
Active calls of the source: *; ? = inconclusive; . = no result given. The list is not random: actives were taken first. Their share in the collection is about 2.4%.

SMILES	Cardio protect	Fh CTSL1 inh	PP5 primary	T cruzi inh	JMJD2C inh	pCIP destab
CCC(=O)N1CCc2cc(S(=O)(=O)CCC(=O)N3CCN(c4ccc(F)cc4)CC3)ccc21	-1	-1	-1	5	-4	-4
O=C(NCc1ccco1)C(Cc1ccccc1)N1C(=O)C2C3C=CC(C3)C2C1=O (configuration not stated)	13	20*	3	.	-7	-6
O=C(c1ccco1)N1CCN(Cc2nc3ccc([N+](=O)[O-])cc3c(=O)n2-c2ccccc2F)CC1	54*	-4	-1	22	11	-3
COc1ccccc1CN1CCN(Cc2nc(Cc3ccccc3)no2)CC1	-1	-3	1	63*	1	8
CN(C)CCCN(C(=O)c1ccc2c(c1)CCCC2)c1nc2c(F)cccc2s1	3	1	3	58*	-8	-16
CC1(C)Cc2c(c(N3CCCC3)nc3sc4c(N5CCNCC5)ncnc4c23)CO1	.	-1	2	14	2	-3
Nc1nnnn1/N=C/c1cc(Br)ccc1O	2	-1	-1	10	-6	.
O=C(N/N=C/c1cc(Br)cc(Br)c1O)c1cccc(N2CCCC2=O)c1	52*	2	1	61*	1	-7
CCCCN(C)S(=O)(=O)c1ccc(C(=O)Nc2nnc(-c3cccs3)o2)cc1	.	2	5	57*	3	-16
COc1cccc(NS(=O)(=O)c2cc3c(cc2C)N(C)CCO3)c1	-18	1	4	5	0	14
Cc1cc(C)n(-c2ccc(NC(=O)C3CCCCN3C(=O)c3sccc3C)cc2)n1 (configuration not stated)	2	2	6	21	25	-6
Cn1c(Cc2cccs2)nnc1SCC(=O)Nc1ccc(F)cc1F	-3	2	0	2	94	.
CCCCOc1ccc(OC(=O)c2cccnc2)cc1	-6	0	1	21	-1	6
O=c1cc(CN2CCN(Cc3ccccc3)CC2)c2ccc(O)cc2o1	4	4	1	56*	-19	3
CCOCCn1ccc2c(OCC(=O)Nc3cc(OC)ccc3OC)cccc2c1=O	53*	3	1	13	-4	.
Cc1cc(C(=O)COc2cccnc2[N+](=O)[O-])c(C)n1Cc1cccs1	-21	-4	9.9*	8	-10	-7
c1cncc(-c2nc(NCC3COc4ccccc4O3)c3ccccc3n2)c1 (configuration not stated)	52*	2	8	49	6	-19
CC1(N=Cc2cc(Cl)ccc2O)COP(=O)(Nc2ccccc2)OC1 (configuration not stated)	32	.	.	.	.	.
CN(C)CCOCCOc1ccc(Cl)cc1Br	9	2	3	64*	-5	-10
O=S(=O)(NC(CO)Cc1ccccc1)c1ccc(Br)cc1F (configuration not stated)	-8	.	.	.	.	.
CSc1nc2ncc3c(n2n1)CC1c2ccccc2CCN1C3=O (configuration not stated)	59*	2	4	10	-3	-2
CCOc1cc(/C=C/c2nc3ccccc3c(=O)[nH]2)ccc1O	57*	7	2	7	-28	-19
CC(C)C[C@H]1CN=C(Nc2ccccc2)N1CC1CCCCCC1	-17	20*	1	.	-4	.
COc1ccc(N2CCN(CC(=O)Nc3ccccc3C(=O)NCc3ccccc3)CC2)cc1	25	.	0	.	.	.
C[C@H](NS(=O)(=O)c1ccccc1F)C(=O)OCC(=O)Nc1ccc2c(c1)OCCO2	0	.	.	.	-6	.
